Measured values as given in ChEMBL document CHEMBL1154814, “Synthesis and antimicrobial activities of 3-O-alkyl analogues of (+)-catechin: improvement of stability and proposed action mechanism” (Eur J Med Chem, 2010).
Converted amounts (≈) assume the structure as drawn.

What was measured:
[1] = test system: Candida tropicalis; assay: Antifungal activity against Candida tropicalis IFO 10241 after 24 to 72 hrs by NCCLS method; type: functional
Outline: (§1)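 Yeasts were grown overnight on Sabouraud dextrose agar at 35 °C and adjusted in saline to 0.5 McFarland (1.0–5.0 × 10^6 cells/mL). This stock was diluted 1:100 then 1:20 to 5.0 × 10^2–2.5 × 10^3 cells/mL. Tubes were incubated at 35 °C for 48 h in ambient air. MIC taken as the lowest concentration preventing growth. Triplicates.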

[2] = test system: Escherichia coli; assay: Antibacterial activity against Escherichia coli ATCC 10536 after 24 hrs by NCCLS method; type: functional; conditions: ATCC 10536, 24 h
Outline: (§2)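 Agar dilution on Mueller Hinton agar. Overnight cultures on soybean casein digest agar at 37 °C were adjusted to 0.5 McFarland, then diluted 10-fold to 1.2 × 10^7 CFU/mL. 10 µL of each culture was spotted, incubated at 35 °C for 24 h. MIC taken as the lowest concentration preventing growth. Triplicates.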

[3] = test system: Escherichia coli; assay: Antibacterial activity against Escherichia coli ATCC 25922 after 24 hrs by NCCLS method; type: functional; conditions: ATCC 25922, 24 h; outline: as §2
[4] = test system: Proteus mirabilis; assay: Antibacterial activity against Proteus mirabilis ATCC 27853 after 24 hrs by NCCLS method; type: functional; outline: as §2
[5] = test system: Klebsiella pneumoniae; assay: Antibacterial activity against Klebsiella pneumoniae ATCC 10031 after 24 hrs by NCCLS method; type: functional; conditions: ATCC 10031, 24 h; outline: as §2
[6] = test system: Candida albicans; assay: Antifungal activity against Candida albicans ATCC 10231 after 24 to 72 hrs by NCCLS method; type: functional; outline: as §1
[7] = test system: Bacillus subtilis; assay: Antibacterial activity against Bacillus subtilis ATCC 6633 after 24 hrs by NCCLS method; type: functional; conditions: ATCC 6633, 24 h; outline: as §2
[8] = test system: Staphylococcus aureus; assay: Antibacterial activity against Staphylococcus aureus ATCC 25923 after 24 hrs by NCCLS method; type: functional; conditions: ATCC 25923, 24 h; outline: as §2
[9] = test system: Pichia kudriavzevii; assay: Antifungal activity against Candida krusei IFO 1664 after 24 to 72 hrs by NCCLS method; type: functional; outline: as §1
[10] = test system: Enterococcus faecalis; assay: Antibacterial activity against Enterococcus faecalis ATCC 29212 after 24 hrs by NCCLS method; type: functional; conditions: ATCC 29212, 24 h; outline: as §2
[11] = test system: Clavispora lusitaniae; assay: Antifungal activity against Candida lusitaniae ATCC 42720 after 24 to 72 hrs by NCCLS method; type: functional; outline: as §1
[12] = test system: Micrococcus luteus; assay: Antibacterial activity against Micrococcus luteus ATCC 10240 after 24 hrs by NCCLS method; type: functional; conditions: ATCC 10240, 24 h; outline: as §2
[13] = test system: Staphylococcus epidermidis; assay: Antibacterial activity against Staphylococcus epidermidis ATCC 0155 after 24 hrs by NCCLS method; type: functional; conditions: ATCC 0155, 24 h; outline: as §2
[14] = Chemical stability in PBS buffer at pH 7.4 assessed as compound remaining after 16 hrs by HPLC; type: physicochemical; conditions: read-out: Stability
Outline: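 Compound at 200 µM in 1% DMSO / 50 mM PBS, pH 7.4, incubated at 37 °C without cells; pH was checked before and after. Samples went onto a C-18 HPLC column (35/65 CH3CN/H2O, 1 mL/min, column at 37 °C). Percent remaining was taken from peak integration against an internal standard at 254 nm.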

[15] = Drug uptake assessed as incorporation into egg phosphatidylcholine liposome by HPLC; type: ADME; conditions: artificial membrane
Outline: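 Egg PC liposomes were diluted 10-fold in PBS, untrapped glucose was removed by centrifugation, and lipid was adjusted to 1 mg/mL. Compound in ethanol was added to final 50 µM with 10% ethanol. Percent incorporated into bilayers was derived from HPLC peak integration of compound left in solution.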

## CCCO[C@H]1Cc2c(O)cc(O)cc2O[C@@H]1c1ccc(O)c(O)c1
[1]
  MIC: > 128 µg/mL
[2]
  MIC: > 128 µg/mL
[3]
  MIC: > 128 µg/mL
[4]
  MIC: > 128 µg/mL
[5]
  MIC: > 128 µg/mL
[6]
  MIC: > 128 µg/mL
[7]
  MIC: 128 µg/mL (≈ 385 µM)
[8]
  MIC: 64 µg/mL (≈ 193 µM)
[9]
  MIC: > 128 µg/mL
[10]
  MIC: 64 µg/mL (≈ 193 µM)
[11]
  MIC: > 128 µg/mL
[12]
  MIC: 32 µg/mL (≈ 96.3 µM)
[13]
  MIC: 64 µg/mL (≈ 193 µM)

## CCCCCCCCCC(=O)O[C@H]1Cc2c(O)cc(O)cc2O[C@@H]1c1ccc(O)c(O)c1
[14]
  remaining at 16 h: 75%

## CCCCCCCCCCO[C@H]1Cc2c(O)cc(O)cc2O[C@@H]1c1ccc(O)c(O)c1
[15]
  Drug uptake: 100%
[14]
  remaining at 16 h: > 90%

## CCCCCCCCCCCCO[C@H]1Cc2c(O)cc(O)cc2O[C@@H]1c1ccc(O)c(O)c1
[15]
  Drug uptake: 100%

## COc1cc(CO[C@H]2Cc3c(O)cc(O)cc3O[C@@H]2c2ccc(O)c(O)c2)cc(OC)c1OC
[1]
  MIC: 128 µg/mL (≈ 272 µM)
[2]
  MIC: 64 µg/mL (≈ 136 µM)
[3]
  MIC: > 128 µg/mL
[5]
  MIC: 128 µg/mL (≈ 272 µM)
[6]
  MIC: 64 µg/mL (≈ 136 µM)
[7]
  MIC: 32 µg/mL (≈ 68 µM)
[8]
  MIC: 32 µg/mL (≈ 68 µM)
[9]
  MIC: 128 µg/mL (≈ 272 µM)
[10]
  MIC: 64 µg/mL (≈ 136 µM)
[11]
  MIC: 64 µg/mL (≈ 136 µM)
[12]
  MIC: 16 µg/mL (≈ 34 µM)
[13]
  MIC: 32 µg/mL (≈ 68 µM)

## CCCCCCO[C@H]1Cc2c(O)cc(O)cc2O[C@@H]1c1ccc(O)c(O)c1
[15]
  Drug uptake: 100%

## CCCCCCCCO[C@H]1Cc2c(O)cc(O)cc2O[C@@H]1c1ccc(O)c(O)c1
[15]
  Drug uptake: 100%

## CCCCCCCCCCCCCCO[C@H]1Cc2c(O)cc(O)cc2O[C@@H]1c1ccc(O)c(O)c1
[15]
  Drug uptake: 100%

## CCCCCCCCCCCCCCCCO[C@H]1Cc2c(O)cc(O)cc2O[C@@H]1c1ccc(O)c(O)c1
[15]
  Drug uptake: 100%

## Oc1cc(O)c2c(c1)O[C@H](c1ccc(O)c(O)c1)[C@@H](OCc1ccccc1)C2
[1]
  MIC: > 128 µg/mL
[2]
  MIC: > 128 µg/mL
[3]
  MIC: > 128 µg/mL
[4]
  MIC: 128 µg/mL (≈ 336 µM)
[5]
  MIC: 128 µg/mL (≈ 336 µM)
[6]
  MIC: > 128 µg/mL
[7]
  MIC: 64 µg/mL (≈ 168 µM)
[8]
  MIC: 64 µg/mL (≈ 168 µM)
[9]
  MIC: > 128 µg/mL
[10]
  MIC: 32 µg/mL (≈ 84.1 µM)
[11]
  MIC: > 128 µg/mL
[12]
  MIC: 32 µg/mL (≈ 84.1 µM)
[13]
  MIC: 64 µg/mL (≈ 168 µM)

## Oc1cc(O)c2c(c1)O[C@H](c1ccc(O)c(O)c1)[C@H](O)C2 [(-)-EPICATECHIN]
[1]
  MIC: > 128 µg/mL
[2]
  MIC: > 128 µg/mL
[3]
  MIC: > 128 µg/mL
[4]
  MIC: > 128 µg/mL
[5]
  MIC: > 128 µg/mL
[6]
  MIC: > 128 µg/mL
[7]
  MIC: > 128 µg/mL
[8]
  MIC: > 128 µg/mL
[9]
  MIC: > 128 µg/mL
[10]
  MIC: > 128 µg/mL
[11]
  MIC: > 128 µg/mL
[12]
  MIC: > 128 µg/mL
[13]
  MIC: > 128 µg/mL

## C[C@@H]1[C@H](O)[C@@H](C)/C=C/C=C/C=C/C=C/C=C/C=C/C=C/[C@H](O[C@@H]2O[C@H](C)[C@@H](O)[C@H](N)[C@@H]2O)C[C@@H]2O[C@](O)(C[C@@H](O)C[C@@H](O)[C@H](O)CC[C@@H](O)C[C@@H](O)CC(=O)O[C@H]1C)C[C@H](O)[C@H]2C(=O)O [AMPHOTERICIN B]
[1]
  MIC: 0.5 µg/mL (≈ 0.541 µM)
[6]
  MIC: 0.25 µg/mL (≈ 0.271 µM)
[9]
  MIC: 0.5 µg/mL (≈ 0.541 µM)
[11]
  MIC: 0.5 µg/mL (≈ 0.541 µM)

## Oc1cc(O)c2c(c1)O[C@H](c1ccc(O)c(O)c1)[C@@H](O)C2 [CIANIDANOL]
[1]
  MIC: > 128 µg/mL
[2]
  MIC: > 128 µg/mL
[3]
  MIC: > 128 µg/mL
[4]
  MIC: > 128 µg/mL
[5]
  MIC: > 128 µg/mL
[6]
  MIC: > 128 µg/mL
[7]
  MIC: > 128 µg/mL
[8]
  MIC: > 128 µg/mL
[9]
  MIC: > 128 µg/mL
[10]
  MIC: > 128 µg/mL
[11]
  MIC: > 128 µg/mL
[12]
  MIC: > 128 µg/mL
[13]
  MIC: > 128 µg/mL

## O=C(O)c1cn(C2CC2)c2cc(N3CCNCC3)c(F)cc2c1=O [CIPROFLOXACIN]
[4]
  MIC: 0.125 µg/mL (≈ 0.377 µM)
[5]
  MIC: < 0.06 µg/mL
[7]
  MIC: < 0.06 µg/mL
[8]
  MIC: 0.25 µg/mL (≈ 0.754 µM)
[10]
  MIC: 0.5 µg/mL (≈ 1.51 µM)
[12]
  MIC: < 0.06 µg/mL
[13]
  MIC: 0.25 µg/mL (≈ 0.754 µM)

## O=C(O[C@@H]1Cc2c(O)cc(O)cc2O[C@@H]1c1ccc(O)c(O)c1)c1cc(O)c(O)c(O)c1 [EPICATECHIN GALLATE]
[1]
  MIC: > 128 µg/mL
[2]
  MIC: > 128 µg/mL
[3]
  MIC: > 128 µg/mL
[4]
  MIC: > 128 µg/mL
[5]
  MIC: > 128 µg/mL
[6]
  MIC: > 128 µg/mL
[7]
  MIC: > 128 µg/mL
[8]
  MIC: > 128 µg/mL
[9]
  MIC: > 128 µg/mL
[10]
  MIC: > 128 µg/mL
[11]
  MIC: > 128 µg/mL
[12]
  MIC: > 128 µg/mL
[13]
  MIC: > 128 µg/mL

## Oc1cc(O)c2c(c1)O[C@H](c1cc(O)c(O)c(O)c1)[C@H](O)C2 [EPIGALLOCATECHIN]
[1]
  MIC: > 128 µg/mL
[2]
  MIC: > 128 µg/mL
[3]
  MIC: > 128 µg/mL
[4]
  MIC: > 128 µg/mL
[5]
  MIC: > 128 µg/mL
[6]
  MIC: > 128 µg/mL
[7]
  MIC: > 128 µg/mL
[8]
  MIC: > 128 µg/mL
[9]
  MIC: > 128 µg/mL
[10]
  MIC: > 128 µg/mL
[11]
  MIC: > 128 µg/mL
[12]
  MIC: > 128 µg/mL
[13]
  MIC: > 128 µg/mL

## O=C(O[C@@H]1Cc2c(O)cc(O)cc2O[C@@H]1c1cc(O)c(O)c(O)c1)c1cc(O)c(O)c(O)c1 [EPIGALOCATECHIN GALLATE]
[1]
  MIC: > 128 µg/mL
[15]
  Drug uptake: Not Active
[2]
  MIC: > 128 µg/mL
[3]
  MIC: > 128 µg/mL
[4]
  MIC: > 128 µg/mL
[5]
  MIC: > 128 µg/mL
[6]
  MIC: > 128 µg/mL
[7]
  MIC: > 128 µg/mL
[8]
  MIC: > 128 µg/mL
[9]
  MIC: > 128 µg/mL
[10]
  MIC: > 128 µg/mL
[14]
  remaining at 16 h: 15%
[11]
  MIC: > 128 µg/mL
[12]
  MIC: 32 µg/mL (≈ 69.8 µM)
[13]
  MIC: 128 µg/mL (≈ 279 µM)

## CCC(C)n1ncn(-c2ccc(N3CCN(c4ccc(OCC5COC(Cn6cncn6)(c6ccc(Cl)cc6Cl)O5)cc4)CC3)cc2)c1=O (configuration not stated) [ITRACONAZOLE]
[1]
  MIC: 0.06 µg/mL (≈ 0.085 µM)
[6]
  MIC: 0.06 µg/mL (≈ 0.085 µM)
[9]
  MIC: 0.25 µg/mL (≈ 0.354 µM)
[11]
  MIC: 0.125 µg/mL (≈ 0.177 µM)

## NC[C@H]1O[C@H](O[C@H]2[C@H](O)[C@@H](O[C@H]3O[C@H](CO)[C@@H](O)[C@H](N)[C@H]3O)[C@H](N)C[C@@H]2N)[C@H](O)[C@@H](O)[C@@H]1O.O=S(=O)(O)O [KANAMYCIN SULFATE]
[2]
  MIC: 8 µg/mL
[3]
  MIC: 8 µg/mL
[4]
  MIC: 32 µg/mL
[5]
  MIC: 64 µg/mL
[7]
  MIC: 2 µg/mL
[8]
  MIC: 16 µg/mL
[10]
  MIC: 32 µg/mL
[12]
  MIC: 8 µg/mL
[13]
  MIC: 4 µg/mL
